The source made the active and inactive calls. No cut-off for these calls is given here.
How the values were obtained:
[1] = system: HCC827; assay: Antiproliferative activity against human HCC827 cells assessed as inhibition of cell viability after 72 hrs by CCK-8 assay; format: functional, cell-based; conditions: HCC827, 72 h
How it was run: (§1)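 Cells kept at 37 °C, 5% CO2 in DMEM or RPMI-1640 with 10% FBS and 1% penicillin/streptomycin, then seeded at 3000 cells/well (adherent) or 10,000 cells/well (suspension). Exposed to a range of concentrations for 72 h. CCK-8 added for 1-4 h before reading A450. […] Three independent experiments.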

[2] = system: HeLa; assay: Antiproliferative activity against human HeLa cells assessed as inhibition of cell viability after 72 hrs by CCK-8 assay; format: functional, cell-based; how it was run: as §1
[3] = system: NCI-H1299; assay: Induction of cell cycle arrest in human H1299 cells assessed as increase in accumulation of cells at G2/M phase at 1 uM after 24 hrs by propidium iodide/RNase staining based flow cytometric analysis (reference value: 19%); format: functional
How it was run: (§2)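 A549 and H1299 plated at 5×10^5 cells/mL in 6-well plates, treated after adherence for 24 h. Washed with PBS, fixed overnight in ice-cold 75% ethanol, stained with propidium iodide plus RNase A for 30 min at 37 °C, analysed by flow cytometry for phase distribution. Means ± SD, three independent experiments.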

[4] = system: NCI-H1299; assay: Induction of cell cycle arrest in human H1299 cells assessed as reduction in accumulation of cells at S phase at 1 uM after 24 hrs by propidium iodide/RNase staining based flow cytometric analysis (reference value: 24.5%); format: functional; set-up: scale not given: the % may be the effect or the level left; how it was run: as §2
[5] = system: NCI-H1299; assay: Induction of apoptosis in human H1299 cells assessed as necrotic cells at 0.25 uM after 48 hrs by AnnexinV-FITC/PI staining-based flow cytometric analysis (reference value: 0.9%); format: functional
[6] = system: NCI-H1299; assay: Induction of apoptosis in human H1299 cells assessed as activation of caspase 3 at 0.25 to 1 uM after 24 hrs by Western blot analysis; format: functional, cell-based
How it was run: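 A549 or H1299 cells exposed to the indicated concentrations for 24 h. Protein extracts then immunoblotted for apoptosis-pathway proteins (Bcl2, Bim, cleaved caspase 3).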

[7] = system: A549; assay: Downregulation of KLF4 in human A549 cells at 0.25 to 1 uM by Western blot analysis; format: functional, cell-based
[8] = Intrinsic clearance in Beagle dog liver microsomes at 2 uM in presence of NADPH measured up to 1 hr by HPLC analysis; format: ADME, Canis lupus familiaris, Microsome
[9] = system: NCI-H1299; assay: Antitumour activity against human H1299 cells xenografted in Balb/c mouse assessed as inhibition of phosphorylation of RNA polymerase 2 CTD domain at Ser 5 residue at 20 to 80 mg/kg, po administered for 3 weeks by […] based light microscopic analysis; format: functional, organism-based
How it was run: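 Tumours came from the H1299 oral-dosing xenograft run for 3 weeks. Formalin-fixed, paraffin-embedded 5-µm sections were deparaffinized and rehydrated. Primary antibodies (CDK9, cyclin T1, p-Rb Ser780, RNAPII CTD Ser5, Oct4) used at 1:100 overnight at 4 °C. Biotinylated secondary for 1 h at room temperature, then ABC-peroxidase/DAB, hematoxylin counterstain and light microscopy.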

[10] = molecular target: MAPK/MAK/MRK overlapping kinase (Homo sapiens) (UniProt Q9UQ07); assay: Inhibition of recombinant human MOK (1 to 343 residues) at 1 uM using RSRSRSRSRSRSRSR as substrate measured after 40 mins in presence of [gamma33P]ATP by scintillation counting method relative to control
Sequence of MAPK/MAK/MRK overlapping kinase (Homo sapiens) (Q9UQ07 whole entry, the tested form may be a part): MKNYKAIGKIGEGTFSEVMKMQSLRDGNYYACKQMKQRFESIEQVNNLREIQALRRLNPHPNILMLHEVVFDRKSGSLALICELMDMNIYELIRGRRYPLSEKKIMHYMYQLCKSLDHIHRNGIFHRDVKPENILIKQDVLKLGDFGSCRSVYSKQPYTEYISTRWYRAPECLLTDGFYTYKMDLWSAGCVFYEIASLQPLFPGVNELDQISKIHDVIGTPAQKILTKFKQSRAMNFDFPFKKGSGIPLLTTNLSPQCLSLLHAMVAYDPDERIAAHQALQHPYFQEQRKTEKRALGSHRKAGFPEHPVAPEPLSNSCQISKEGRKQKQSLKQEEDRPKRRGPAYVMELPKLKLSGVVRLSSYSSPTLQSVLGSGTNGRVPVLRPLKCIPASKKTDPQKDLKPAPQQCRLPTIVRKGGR

[11] = molecular target: Cyclin-dependent kinase-like 3 (Homo sapiens) (UniProt Q8IVW4); assay: Inhibition of human full length recombinant human CDKL3 at 1 uM using RRRFRPASPLRGP as substrate measured after 120 mins in presence of [gamma33P]ATP by scintillation counting method relative to control
Sequence of Cyclin-dependent kinase-like 3 (Homo sapiens) (Q8IVW4 whole entry, looked up): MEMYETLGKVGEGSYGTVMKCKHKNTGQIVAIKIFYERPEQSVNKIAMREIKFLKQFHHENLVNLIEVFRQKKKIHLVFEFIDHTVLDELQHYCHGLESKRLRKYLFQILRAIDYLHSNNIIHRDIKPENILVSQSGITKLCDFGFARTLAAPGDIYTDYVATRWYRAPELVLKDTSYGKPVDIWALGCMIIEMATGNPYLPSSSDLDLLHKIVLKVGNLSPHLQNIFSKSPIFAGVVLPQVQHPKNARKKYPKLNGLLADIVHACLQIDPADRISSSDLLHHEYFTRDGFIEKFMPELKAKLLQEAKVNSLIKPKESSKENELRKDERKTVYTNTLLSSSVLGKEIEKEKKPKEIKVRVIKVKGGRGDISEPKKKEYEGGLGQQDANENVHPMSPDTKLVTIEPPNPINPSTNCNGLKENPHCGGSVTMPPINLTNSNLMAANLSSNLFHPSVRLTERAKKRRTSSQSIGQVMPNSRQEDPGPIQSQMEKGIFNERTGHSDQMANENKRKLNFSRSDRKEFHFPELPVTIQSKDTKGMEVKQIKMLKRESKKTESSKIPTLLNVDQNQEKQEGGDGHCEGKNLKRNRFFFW

[12] = molecular target: Transient receptor potential cation channel subfamily M member 7 (Homo sapiens) (UniProt Q96QT4); assay: Inhibition of recombinant human CHAK1 (1180 to end residues) at 1 uM using myelin basic protein as substrate measured after 40 mins in presence of [gamma33P]ATP by scintillation counting method relative to control
[13] = molecular target: Casein kinase I isoform gamma-2 (Homo sapiens) (UniProt P78368); assay: Inhibition of recombinant human CK1gamma2 (18 to end residues) at 1 uM using KRRRALS(p)VASLPGL as substrate measured after 40 mins in presence of [gamma33P]ATP by scintillation counting method relative to control
Sequence of Casein kinase I isoform gamma-2 (Homo sapiens) (P78368 whole entry, looked up, canonical isoform): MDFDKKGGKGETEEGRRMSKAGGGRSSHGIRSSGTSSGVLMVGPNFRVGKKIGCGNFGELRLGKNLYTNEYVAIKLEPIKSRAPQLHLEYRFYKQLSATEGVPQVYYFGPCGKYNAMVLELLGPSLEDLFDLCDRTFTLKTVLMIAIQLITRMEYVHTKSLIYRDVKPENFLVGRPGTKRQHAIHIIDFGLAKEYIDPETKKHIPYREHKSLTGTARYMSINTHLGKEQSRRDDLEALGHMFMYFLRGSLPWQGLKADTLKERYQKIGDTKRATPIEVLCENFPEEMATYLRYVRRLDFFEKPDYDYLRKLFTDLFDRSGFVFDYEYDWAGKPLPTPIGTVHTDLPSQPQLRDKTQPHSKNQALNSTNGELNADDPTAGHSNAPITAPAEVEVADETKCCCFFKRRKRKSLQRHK

[14] = molecular target: Dual specificity protein kinase CLK4 (Homo sapiens) (UniProt Q9HAZ1); assay: Inhibition of recombinant human CLK4 (128 to end residues) at 1 uM using YRRAAVPPSPSLSRHSSPHQS(p) EDEEE as substrate measured after 40 mins in presence of [gamma33P]ATP by scintillation counting method relative to control
Sequence of Dual specificity protein kinase CLK4 (Homo sapiens) (Q9HAZ1 whole entry, looked up): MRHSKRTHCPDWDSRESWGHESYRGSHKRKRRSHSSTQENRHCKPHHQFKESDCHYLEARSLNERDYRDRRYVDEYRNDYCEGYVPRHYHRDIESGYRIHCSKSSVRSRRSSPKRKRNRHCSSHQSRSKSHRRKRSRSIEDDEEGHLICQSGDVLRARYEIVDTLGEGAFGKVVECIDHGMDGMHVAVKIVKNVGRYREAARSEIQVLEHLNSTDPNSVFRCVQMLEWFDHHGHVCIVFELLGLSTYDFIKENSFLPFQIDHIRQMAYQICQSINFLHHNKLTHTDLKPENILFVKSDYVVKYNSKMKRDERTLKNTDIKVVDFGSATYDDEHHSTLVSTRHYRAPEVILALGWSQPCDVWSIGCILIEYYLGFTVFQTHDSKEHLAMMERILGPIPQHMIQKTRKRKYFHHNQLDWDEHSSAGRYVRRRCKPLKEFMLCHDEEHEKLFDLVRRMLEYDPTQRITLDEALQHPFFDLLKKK
How it was run: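 Single-point inhibition at 1 µM was measured in the Eurofins KinaseProfiler panel. Values are the mean of two independent experiments.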

[15] = system: Receptor-type tyrosine-protein kinase FLT3 (Homo sapiens), P36888 [D835Y]; assay: Inhibition of recombinant human Flt3 (564 to end residues) D835Y mutant at 1 uM using EAIYAAPFAKKK as substrate measured after 40 mins in presence of [gamma33P]ATP by scintillation counting method relative to control
[16] = molecular target: Macrophage colony-stimulating factor 1 receptor (Homo sapiens) (UniProt P07333); assay: Inhibition of recombinant human Fms (538 to end residues) at 1 uM using KKKSPGEYVNIEFG as substrate measured after 40 mins in presence of [gamma33P]ATP by scintillation counting method relative to control
Sequence of Macrophage colony-stimulating factor 1 receptor (Homo sapiens) (P07333 whole entry): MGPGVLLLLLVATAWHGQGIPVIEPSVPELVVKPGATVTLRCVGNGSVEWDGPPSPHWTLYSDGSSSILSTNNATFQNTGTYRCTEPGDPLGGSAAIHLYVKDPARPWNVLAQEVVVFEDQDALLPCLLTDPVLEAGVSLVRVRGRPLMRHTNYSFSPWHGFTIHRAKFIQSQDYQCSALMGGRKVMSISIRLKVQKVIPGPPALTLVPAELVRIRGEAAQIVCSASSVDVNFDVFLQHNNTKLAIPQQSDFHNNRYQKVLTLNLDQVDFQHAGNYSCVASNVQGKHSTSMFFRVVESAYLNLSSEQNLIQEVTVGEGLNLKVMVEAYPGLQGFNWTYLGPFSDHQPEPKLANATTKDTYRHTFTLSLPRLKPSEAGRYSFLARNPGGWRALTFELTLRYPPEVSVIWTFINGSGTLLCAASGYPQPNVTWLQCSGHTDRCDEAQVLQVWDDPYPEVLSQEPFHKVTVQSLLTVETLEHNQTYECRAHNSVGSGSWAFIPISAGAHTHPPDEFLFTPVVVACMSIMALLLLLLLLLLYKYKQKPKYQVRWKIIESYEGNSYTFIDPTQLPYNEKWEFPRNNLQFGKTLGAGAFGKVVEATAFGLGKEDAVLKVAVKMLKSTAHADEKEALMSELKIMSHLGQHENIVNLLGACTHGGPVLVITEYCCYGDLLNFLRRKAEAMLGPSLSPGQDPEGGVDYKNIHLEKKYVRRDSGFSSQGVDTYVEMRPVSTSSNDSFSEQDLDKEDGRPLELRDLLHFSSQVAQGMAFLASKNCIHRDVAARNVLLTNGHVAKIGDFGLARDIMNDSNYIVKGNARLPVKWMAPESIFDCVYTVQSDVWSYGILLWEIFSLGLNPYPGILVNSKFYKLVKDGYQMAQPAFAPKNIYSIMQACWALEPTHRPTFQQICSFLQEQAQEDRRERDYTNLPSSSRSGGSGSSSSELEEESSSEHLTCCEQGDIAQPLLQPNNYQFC

[17] = molecular target: Testis-specific serine/threonine-protein kinase 4 (Homo sapiens) (UniProt Q6SA08); assay: Inhibition of recombinant full-length human TSSK4 at 1 uM using KKLNRTLSFAEPG as substrate measured after 40 mins in presence of [gamma33P]ATP by scintillation counting method relative to control
Sequence of Testis-specific serine/threonine-protein kinase 4 (Homo sapiens) (Q6SA08 whole entry): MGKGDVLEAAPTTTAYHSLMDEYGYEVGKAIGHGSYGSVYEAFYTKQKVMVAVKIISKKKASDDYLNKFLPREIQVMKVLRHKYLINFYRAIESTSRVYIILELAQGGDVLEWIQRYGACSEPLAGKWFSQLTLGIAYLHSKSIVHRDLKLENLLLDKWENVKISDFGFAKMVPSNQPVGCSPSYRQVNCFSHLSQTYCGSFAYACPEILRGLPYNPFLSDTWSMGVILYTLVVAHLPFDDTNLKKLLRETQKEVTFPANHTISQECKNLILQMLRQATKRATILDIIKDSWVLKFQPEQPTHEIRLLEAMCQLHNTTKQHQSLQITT

[18] = molecular target: Tyrosine-protein kinase TXK (Homo sapiens) (UniProt P42681); assay: Inhibition of human Txk (256 to end residues) at 1 uM using GEEPLYWSFPAKKK as substrate measured after 40 mins in presence of [gamma33P]ATP by scintillation counting method relative to control
How it was run: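 Percent inhibition of kinase activity at a single compound concentration, measured by the outsourced Eurofins KinaseProfiler panel. Values are the mean of two independent experiments.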

[19] = molecular target: Wee1-like protein kinase (Homo sapiens) (UniProt P30291); assay: Inhibition of recombinant human Wee1 (214 to end residues) at 1 uM using LSNLYHQGKFLQTFCGSPLYRRR as substrate measured after 40 mins in presence of [gamma33P]ATP by scintillation counting method relative to control
Sequence of Wee1-like protein kinase (Homo sapiens) (P30291 whole entry, looked up): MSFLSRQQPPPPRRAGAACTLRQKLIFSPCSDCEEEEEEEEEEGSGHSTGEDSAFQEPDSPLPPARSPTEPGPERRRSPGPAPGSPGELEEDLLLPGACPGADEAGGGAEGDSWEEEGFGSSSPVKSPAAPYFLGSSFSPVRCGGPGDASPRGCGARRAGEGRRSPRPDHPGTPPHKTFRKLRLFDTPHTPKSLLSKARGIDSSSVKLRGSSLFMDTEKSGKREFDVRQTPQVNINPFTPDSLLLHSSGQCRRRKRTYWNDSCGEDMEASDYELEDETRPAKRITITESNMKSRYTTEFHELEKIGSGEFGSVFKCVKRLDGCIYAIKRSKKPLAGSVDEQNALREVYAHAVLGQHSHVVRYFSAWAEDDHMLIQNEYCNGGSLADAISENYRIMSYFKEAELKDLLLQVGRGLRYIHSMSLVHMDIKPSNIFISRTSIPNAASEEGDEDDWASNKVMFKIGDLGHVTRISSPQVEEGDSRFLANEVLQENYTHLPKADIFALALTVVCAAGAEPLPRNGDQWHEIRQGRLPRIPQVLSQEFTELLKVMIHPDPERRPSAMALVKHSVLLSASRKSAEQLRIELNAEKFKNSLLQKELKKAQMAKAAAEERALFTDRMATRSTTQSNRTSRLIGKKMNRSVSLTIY

[20] = molecular target: Phosphatidylinositol 4-phosphate 5-kinase type-1 alpha (Homo sapiens) (UniProt Q99755); assay: Inhibition of recombinant full-length human PIP5K1alpha at 1 uM using phosphatidylinositol 4-phosphate as substrate measured after 40 mins by HTRF assay relative to control
Sequence of Phosphatidylinositol 4-phosphate 5-kinase type-1 alpha (Homo sapiens) (Q99755 whole entry): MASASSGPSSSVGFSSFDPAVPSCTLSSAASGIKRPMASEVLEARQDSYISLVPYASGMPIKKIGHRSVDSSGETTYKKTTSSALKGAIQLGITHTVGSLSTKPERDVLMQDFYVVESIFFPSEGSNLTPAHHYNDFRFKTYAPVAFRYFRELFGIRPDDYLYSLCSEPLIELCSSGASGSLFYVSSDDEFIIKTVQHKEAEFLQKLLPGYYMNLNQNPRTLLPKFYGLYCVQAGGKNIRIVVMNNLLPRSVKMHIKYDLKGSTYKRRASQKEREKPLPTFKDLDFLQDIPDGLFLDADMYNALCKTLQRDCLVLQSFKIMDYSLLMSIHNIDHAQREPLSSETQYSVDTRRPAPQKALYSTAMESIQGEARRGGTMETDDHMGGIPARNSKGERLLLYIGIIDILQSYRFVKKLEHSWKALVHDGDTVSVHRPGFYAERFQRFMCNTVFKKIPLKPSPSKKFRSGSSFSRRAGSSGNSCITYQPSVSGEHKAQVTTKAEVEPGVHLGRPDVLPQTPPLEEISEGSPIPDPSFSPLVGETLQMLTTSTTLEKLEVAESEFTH

[21] = molecular target: Cyclin-dependent kinase 9 (Homo sapiens) (UniProt P50750); conditions: A549, 0.25 uM
Sequence of Cyclin-dependent kinase 9 (Homo sapiens) (P50750 whole entry): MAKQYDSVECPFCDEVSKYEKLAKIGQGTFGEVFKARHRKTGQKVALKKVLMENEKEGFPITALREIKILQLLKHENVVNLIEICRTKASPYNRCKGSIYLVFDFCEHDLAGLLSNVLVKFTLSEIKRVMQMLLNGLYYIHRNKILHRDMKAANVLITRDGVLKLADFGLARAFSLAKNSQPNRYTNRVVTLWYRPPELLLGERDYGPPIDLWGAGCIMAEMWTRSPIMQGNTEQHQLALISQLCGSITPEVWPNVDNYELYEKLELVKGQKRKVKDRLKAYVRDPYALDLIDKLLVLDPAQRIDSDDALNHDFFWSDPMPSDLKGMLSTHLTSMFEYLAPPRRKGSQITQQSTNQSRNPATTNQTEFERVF

Question: Which IC50 [1] does the source give for `CN(C)C(=O)c1cc2cnc(Nc3ccc(NC(=O)CCCCCCCN=C=S)cc3)nc2n1C1CCCC1` here?
Answer: 1070 nM

Question: And the IC50 [2]?
Answer: 1850 nM

Question: What about the Activity [3] of the same molecule?
Answer: 34.4%

Question: What about the Activity [4] of the same molecule?
Answer: 11.2%

Question: And the Activity [5]?
Answer: 0.669%

Question: And the Activity [6]?
Answer: Active

Question: What about the Activity [7] of the same molecule?
Answer: Active

Question: What about the CLH [8] of the same molecule?
Answer: 87 µL/min/mg

Question: And the Activity [9]?
Answer: Active

Question: What about the inhibition [10] of the same molecule?
Answer: 21%

Question: What about the inhibition [11] of the same molecule?
Answer: 53%

Question: What about the inhibition [12] of the same molecule?
Answer: 16%

Question: And the inhibition [13]?
Answer: 20%

Question: What about the inhibition [14] of the same molecule?
Answer: 1%

Question: What about the inhibition [15] of the same molecule?
Answer: 72%

Question: What about the inhibition [16] of the same molecule?
Answer: 68%

Question: What about the inhibition [17] of the same molecule?
Answer: -7%

Question: What about the inhibition [18] of the same molecule?
Answer: 81%

Question: And the inhibition [19]?
Answer: 8%

Question: And the inhibition [20]?
Answer: 30%

Question: And the inhibition [21]?
Answer: Active
